Source: ChEMBL document CHEMBL1629583, “Establishment of in vitro susceptibility testing methodologies and comparative activities of piperacillin in combination with the penem {beta}-lactamase inhibitor BLI-489” (2009)

Assays:
Type in all cases: functional
[1] = system: Burkholderia cepacia; assay: Antimicrobial activity against Burkholderia cepacia clinical isolate after 18 to 22 hrs by broth microdilution method in presence of beta-lactamase inhibitor Tazobactam
Procedure, shortened: (§1)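 Piperacillin-tazobactam was tested on recent clinical isolates by CLSI broth microdilution in Mueller-Hinton II broth, with tazobactam at constant 4 μg/ml. Wells held 10^5 CFU/ml and were incubated 18 to 22 h at 35°C in ambient air. MIC was the lowest concentration with no growth visible to the unaided eye.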

[2] = system: Haemophilus parainfluenzae; assay: Antimicrobial activity against Haemophilus parainfluenzae clinical isolate after 18 to 22 hrs by broth microdilution method in presence of beta-lactamase inhibitor BLI-489
Procedure, shortened: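 Haemophilus isolates were tested in Haemophilus test medium by CLSI broth microdilution. Serial piperacillin dilutions carried BLI-489 fixed at 4 μg/ml. Inoculum was 10^5 CFU/ml, incubated 18 to 22 h at 35°C in ambient air. MIC was the lowest concentration completely inhibiting growth by eye.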

[3] = system: Staphylococcus aureus; assay: Antimicrobial activity against methicillin-resistant Staphylococcus aureus clinical isolate after 18 to 22 hrs by broth microdilution method in presence of beta-lactamase inhibitor Tazobactam
Procedure, shortened: (§2)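 CLSI broth microdilution in Mueller-Hinton II broth. Antibiotic in serial dilution with the β-lactamase inhibitor held at a constant 4 μg/ml. Inoculum 10^5 CFU/ml. Incubated 18 to 22 h at 35°C in ambient air.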

[4] = system: Staphylococcus epidermidis; assay: Antimicrobial activity against methicillin-susceptible Staphylococcus epidermidis clinical isolate after 18 to 22 hrs by broth microdilution method in presence of beta-lactamase inhibitor BLI-489
Procedure, shortened: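 Piperacillin serially diluted with BLI-489 held at a constant 4 μg/ml, by CLSI broth microdilution in Mueller-Hinton II broth. Inoculum was 10^5 CFU/ml. Plates were incubated 18 to 22 h at 35°C in ambient air. MIC was the lowest concentration completely inhibiting growth seen by the unaided eye.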

[5] = system: Staphylococcus haemolyticus; assay: Antimicrobial activity against Staphylococcus haemolyticus clinical isolate after 18 to 22 hrs by broth microdilution method in presence of beta-lactamase inhibitor BLI-489
Procedure, shortened: (§3)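 CLSI broth microdilution in Mueller-Hinton II broth. Serial dilutions of piperacillin were tested with BLI-489 held at a constant 4 μg/ml. Inoculum was 10^5 CFU/ml. Plates were incubated 18 to 22 h at 35°C in ambient air. MIC was the lowest concentration giving complete growth inhibition by unaided eye.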

[6] = system: Enterococcus faecium; assay: Antimicrobial activity against vancomycin-resistant Enterococcus faecium clinical isolate after 18 to 22 hrs by broth microdilution method in presence of beta-lactamase inhibitor Tazobactam; procedure, shortened: as §2
[7] = system: Streptococcus pneumoniae; assay: Antimicrobial activity against penicillin-susceptible Streptococcus pneumoniae clinical isolate after 18 to 22 hrs by broth microdilution method in presence of beta-lactamase inhibitor Tazobactam
Procedure, shortened: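 Broth microdilution per CLSI in Mueller-Hinton II broth supplemented with 5% lysed horse blood, using serial dilutions of piperacillin-tazobactam. Inoculum was 10^5 CFU/ml. Incubation was 18 to 22 h at 35°C in ambient air. MIC was the lowest concentration with no growth visible to the unaided eye.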

[8] = system: Streptococcus pneumoniae; assay: Antimicrobial activity against penicillin-resistant Streptococcus pneumoniae clinical isolate after 18 to 22 hrs by broth microdilution method in presence of beta-lactamase inhibitor Tazobactam
Procedure, shortened: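 CLSI broth microdilution in Mueller-Hinton II broth with 5% lysed horse blood. Antibiotic in serial dilution with the β-lactamase inhibitor held at a constant 4 μg/ml. Inoculum 10^5 CFU/ml. Incubated 18 to 22 h at 35°C in ambient air. MIC is the lowest concentration with no growth visible to the eye.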

[9] = system: Enterococcus gallinarum; assay: Antimicrobial activity against Enterococcus gallinarum clinical isolate after 18 to 22 hrs by broth microdilution method in presence of beta-lactamase inhibitor BLI-489; procedure, shortened: as §3
[10] = system: Escherichia coli; assay: Antimicrobial activity against Escherichia coli clinical isolate after 18 to 22 hrs by broth microdilution method in presence of beta-lactamase inhibitor Tazobactam
[11] = system: Escherichia coli; assay: Antimicrobial activity against AmpC beta-lactamase-producing Escherichia coli clinical isolate after 18 to 22 hrs by broth microdilution method in presence of beta-lactamase inhibitor Tazobactam; procedure, shortened: as §1
[12] = system: Enterobacter cloacae; assay: Antimicrobial activity against AmpC beta-lactamase-producing Enterobacter cloacae clinical isolate after 18 to 22 hrs by broth microdilution method in presence of beta-lactamase inhibitor Tazobactam; procedure, shortened: as §1
[13] = system: Klebsiella aerogenes; assay: Antimicrobial activity against Enterobacter aerogenes clinical isolate after 18 to 22 hrs by broth microdilution method in presence of beta-lactamase inhibitor Tazobactam; procedure, shortened: as §1
[14] = system: Citrobacter koseri; assay: Antimicrobial activity against Citrobacter koseri clinical isolate after 18 to 22 hrs by broth microdilution method in presence of beta-lactamase inhibitor Tazobactam; procedure, shortened: as §1
[15] = system: Klebsiella aerogenes; assay: Antimicrobial activity against AmpC beta-lactamase-producing Enterobacter aerogenes clinical isolate after 18 to 22 hrs by broth microdilution method in presence of beta-lactamase inhibitor BLI-489
Procedure, shortened: (§4)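 CLSI broth microdilution in Mueller-Hinton II broth. Piperacillin serial dilutions were combined with BLI-489 held constant at 4 μg/ml. Inoculum was 10^5 CFU/ml. Plates were incubated 18 to 22 h at 35°C in ambient air. MIC was the lowest concentration completely inhibiting growth seen by the unaided eye. Piperacillin-tazobactam interpretive criteria were applied.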

[16] = system: Klebsiella pneumoniae; assay: Antimicrobial activity against class A extended spectrum beta-lactamase- and class D OXA- producing Klebsiella pneumoniae clinical isolate after 18 to 22 hrs by broth microdilution method in presence of beta-lactamase inhibitor BLI-489; procedure, shortened: as §3
[17] = system: Klebsiella oxytoca; assay: Antimicrobial activity against Klebsiella oxytoca clinical isolate after 18 to 22 hrs by broth microdilution method in presence of beta-lactamase inhibitor Tazobactam
Procedure, shortened: (§5)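 Piperacillin-tazobactam was tested by CLSI broth microdilution in Mueller-Hinton II broth against clinical isolates. Inoculum was 10^5 CFU/ml, with 18 to 22 h incubation at 35°C in ambient air. MIC was read as the lowest concentration completely inhibiting visible growth.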

[18] = system: Klebsiella oxytoca; assay: Antimicrobial activity against Klebsiella oxytoca clinical isolate after 18 to 22 hrs by broth microdilution method in presence of beta-lactamase inhibitor BLI-489; procedure, shortened: as §3
[19] = system: Serratia marcescens; assay: Antimicrobial activity against Serratia marcescens clinical isolate after 18 to 22 hrs by broth microdilution method in presence of beta-lactamase inhibitor Tazobactam; procedure, shortened: as §5
[20] = system: Proteus mirabilis; assay: Antimicrobial activity against Proteus mirabilis clinical isolate after 18 to 22 hrs by broth microdilution method in presence of beta-lactamase inhibitor BLI-489; procedure, shortened: as §3
[21] = system: Acinetobacter calcoaceticus; assay: Antimicrobial activity against Acinetobacter calcoaceticus clinical isolate after 18 to 22 hrs by broth microdilution method in presence of beta-lactamase inhibitor BLI-489; procedure, shortened: as §4

CCN1CCN(C(=O)N[C@@H](C(=O)N[C@@H]2C(=O)N3[C@@H]2SC(C)(C)[C@@H]3C(=O)O)c2ccccc2)C(=O)C1=O [PIPERACILLIN]
MIC50 [1]: 4 µg/mL | MIC90 [1]: 64 µg/mL | MIC [2]: ≤ 0.004 µg/mL | MIC50 [2]: ≤ 0.004 µg/mL | MIC90 [2]: ≤ 0.004 µg/mL | MIC50 [3]: 64 µg/mL | MIC [4]: ≤ 0.004 µg/mL | MIC50 [4]: ≤ 0.004 µg/mL | MIC90 [4]: ≤ 0.004 µg/mL | MIC50 [5]: 32 µg/mL | MIC90 [5]: > 128 µg/mL | MIC [6]: > 128 µg/mL | MIC50 [6]: > 128 µg/mL | MIC50 [7]: 0.008 µg/mL | MIC90 [7]: 0.015 µg/mL | MIC50 [8]: 2 µg/mL | MIC90 [8]: 4 µg/mL | MIC50 [9]: 2 µg/mL | MIC90 [9]: 8 µg/mL | MIC50 [10]: 2 µg/mL | MIC90 [10]: 2 µg/mL | MIC50 [11]: 4 µg/mL | MIC90 [11]: 8 µg/mL | MIC50 [12]: 8 µg/mL | MIC90 [12]: 32 µg/mL | MIC50 [13]: 64 µg/mL | MIC90 [13]: 128 µg/mL | MIC50 [14]: 2 µg/mL | MIC90 [14]: 16 µg/mL | MIC50 [15]: 2 µg/mL | MIC90 [15]: 8 µg/mL | MIC50 [16]: 8 µg/mL | MIC90 [16]: 64 µg/mL | MIC50 [17]: 2 µg/mL | MIC90 [17]: 8 µg/mL | MIC50 [18]: 2 µg/mL | MIC90 [18]: 8 µg/mL | MIC50 [19]: 2 µg/mL | MIC90 [19]: 64 µg/mL | MIC50 [20]: 0.25 µg/mL | MIC90 [20]: 0.5 µg/mL | MIC50 [21]: > 128 µg/mL | MIC90 [21]: > 128 µg/mL
